The entries come from a sample that favours hits as a whole.
TLR4 MyD88 comp: blocks binding of human TLR4 to MyD88; 0.18% of 200,000 active; inhibition, % at 8.4 µM; O00206+Q99836; AID 861; HeLa CL3-4 TLR4/MyD88 BLA complementation, FRET ratio; in the data active = inhibition above about 25%
XBP1 UPR activ: adaptive UPR (XBP1) activation | 0.33% of 330,000 active | CHO-XBP1 luciferase reporter, IRE1-XBP1 UPR activation, luminescence; percent of tunicamycin response, DMSO as zero | AID 463104 | activation, % at 20 µM;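 active = versus positive control, 20 µM dose yields 30% or more activation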
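Material: CHO-XBP1 cells stably carrying IRE1-XBP1-driven luciferase reporter / Amount: 1000 cells per well / Compound: 20 µM, 1% DMSO / Times: 6 h treatment, 37 °C / Detection: luciferase luminescence / Measure: % activation of reporter signal versus tunicamycin and DMSO controls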
CHOP UPR activ: apoptotic UPR (CHOP) activation; CHO-CHOP luciferase reporter, luminescence; percent of tunicamycin response over DMSO baseline; activation, % at 10 µM; 0.34% of 330,000 active; AID 449763;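 active = at 10 µM dose, activation of 40% or more, normalized to positive control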
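Dosing – one dose, 10 µM in 0.5% DMSO · System – CHO-CHOP cells, stable luciferase reporter of PERK-eIF2a-CHOP signalling · Input – 500 cells/well · Control set – tunicamycin 10 µg/mL final as positive, DMSO-only wells as negative · Timing – 6 h compound treatment, 37 °C · Measure – % activation vs tunicamycin · Technique – luminescence read with Steady-Glo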
TLR9-MyD88 block: blocks human TLR9 binding to MyD88; CHO BLA complementation TLR9-MyD88, CCF4 FRET ratio; inhibition, % at 4.98 µM; 0.21% of 340,000 active; AID 504734;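 active = inhibition above the mean over all tested compounds plus 3 SD, cut at about 21% in these data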
Target sequence (Q99836 whole entry, looked up): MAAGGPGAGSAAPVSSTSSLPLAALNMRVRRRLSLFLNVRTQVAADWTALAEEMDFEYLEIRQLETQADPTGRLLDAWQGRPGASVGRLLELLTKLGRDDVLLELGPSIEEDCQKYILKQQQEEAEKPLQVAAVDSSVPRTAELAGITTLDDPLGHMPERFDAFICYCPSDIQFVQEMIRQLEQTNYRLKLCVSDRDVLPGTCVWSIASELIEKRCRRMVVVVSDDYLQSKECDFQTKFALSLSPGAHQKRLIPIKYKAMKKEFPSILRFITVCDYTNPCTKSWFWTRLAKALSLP
Target sequence (Q9NR96 whole entry, looked up): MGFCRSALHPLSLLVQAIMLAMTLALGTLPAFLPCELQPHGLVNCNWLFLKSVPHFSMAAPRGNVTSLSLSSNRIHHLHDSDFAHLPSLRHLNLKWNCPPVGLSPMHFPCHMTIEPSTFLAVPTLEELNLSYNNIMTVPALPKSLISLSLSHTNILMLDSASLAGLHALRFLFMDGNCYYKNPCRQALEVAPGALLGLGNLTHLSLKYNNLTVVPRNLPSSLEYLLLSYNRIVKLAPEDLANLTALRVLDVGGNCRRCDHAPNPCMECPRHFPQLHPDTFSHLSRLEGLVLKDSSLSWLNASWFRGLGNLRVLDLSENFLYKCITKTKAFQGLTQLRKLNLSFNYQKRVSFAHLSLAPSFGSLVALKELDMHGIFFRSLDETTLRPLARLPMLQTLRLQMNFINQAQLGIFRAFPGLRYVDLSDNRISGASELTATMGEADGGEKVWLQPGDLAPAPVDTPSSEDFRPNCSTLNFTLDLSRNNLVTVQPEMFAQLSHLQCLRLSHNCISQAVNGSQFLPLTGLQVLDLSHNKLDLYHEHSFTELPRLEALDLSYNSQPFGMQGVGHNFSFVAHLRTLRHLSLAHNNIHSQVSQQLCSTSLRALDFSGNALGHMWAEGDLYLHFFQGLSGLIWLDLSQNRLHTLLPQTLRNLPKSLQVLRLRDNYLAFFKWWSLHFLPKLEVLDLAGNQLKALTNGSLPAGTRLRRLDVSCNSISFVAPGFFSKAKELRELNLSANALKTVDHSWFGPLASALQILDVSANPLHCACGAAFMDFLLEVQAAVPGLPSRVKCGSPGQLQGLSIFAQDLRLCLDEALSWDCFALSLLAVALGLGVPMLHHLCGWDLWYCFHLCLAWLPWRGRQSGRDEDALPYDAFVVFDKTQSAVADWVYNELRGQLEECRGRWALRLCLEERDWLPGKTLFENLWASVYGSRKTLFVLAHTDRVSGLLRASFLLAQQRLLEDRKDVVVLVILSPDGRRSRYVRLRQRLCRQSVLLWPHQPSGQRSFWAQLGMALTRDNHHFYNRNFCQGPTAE
CHOP inhibitor: blocks CHOP induction under ER stress; AID 2732; inhibition, % at 10 µM; CHO-K1 CHOP-promoter luciferase, tunicamycin-induced, 15-18 h; 3.8% of 220,000 active;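 active = compounds that reduced the stress-induced luciferase reporter signal by more than about 70% of percent inhibition, limit read from the data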
NOD2 RIPK2 PPI: blocks binding of human NOD2 to RIPK2 | inhibition, % at 4.98 µM | 0.38% of 360,000 active | CHO BLA complementation NOD2-RIPK2, CCF4 ratio | O43353 | AID 624267; in the data active = inhibition above about 21%
A number is an active result; i = inactive; nt = no result shown.

SMILES | TLR4 MyD88 comp | XBP1 UPR activ | CHOP UPR activ | TLR9-MyD88 block | CHOP inhibitor | NOD2 RIPK2 PPI
CC1(C)OC(=O)C(=Cc2ccc(-c3ccc(S(N)(=O)=O)cc3)o2)C(=O)O1 | i | i | i | i | 100 | i
CC(C)Oc1ccc(C(=O)Nc2ccc(N3CCCC3)cc2)cc1 | i | i | i | i | 73 | i
Cc1ccc(N=Nc2c(N)nn3c(N)c(C#N)c(C)nc23)cc1 | i | i | i | i | 73.4 | i
CCOc1ccccc1NC(=O)c1nc(S(=O)(=O)Cc2cccc(C)c2)ncc1Cl | nt | i | i | i | nt | i
CCCCN(CCCC)c1nc2ccccc2nc1NS(=O)(=O)c1ccc(NC(C)=O)cc1 | i | i | i | i | 87.6 | i
O=C(CCCN1C(=O)/C(=C/c2ccccc2Cl)SC1=S)NNC(=O)c1ccc(Cl)cc1Cl | nt | i | i | i | 95 | i
COC(=O)/C(=C\c1ccc([N+](=O)[O-])o1)NC(=O)c1ccccc1 | i | i | i | i | i | i
CC1CCN(c2ncnc3c2cnn3Cc2ccc(Cl)cc2)CC1 | i | i | i | i | 73 | i
COc1ccc(-c2nnc(SCC(=O)c3[nH]c(C)c(C(C)=O)c3C)o2)cc1 | i | i | i | i | i | i
COC(=O)c1ccc(COc2ccc(/C=C(\C#N)c3nc4ccccc4[nH]3)cc2OC)o1 | i | i | i | i | i | i
Cc1cc(N/N=C/c2ccc(Cl)cc2Cl)nc(NCc2ccccc2)n1 | i | i | i | i | i | i
Cc1cccc(-c2cc3c(nn2)-c2ccccc2C3=O)c1 | i | i | i | i | i | i
COc1ccc(S(=O)(=O)N2CCN(S(=O)(=O)c3ccc4c(c3)OCCO4)CC2)cc1C | i | i | i | i | i | i
Cc1cc(NC(=O)CCl)n(-c2nc3ccccc3s2)n1 | i | i | i | i | 77 | i
CN(CC(=O)Nc1ccc(Cl)cc1)CC(=O)N1CCc2ccccc21 | nt | nt | nt | i | nt | i
COc1cc(/C=C/C(=O)O)cc(S(=O)(=O)NCc2ccco2)c1OC | i | i | i | i | i | i
CCOC(=O)Cn1c(COc2ccccc2OC)[n+](C)c2ccccc21 | nt | i | i | nt | nt | i
CCC(=O)Nc1cc2c3c(c1)CCN3C(=O)CC2 | nt | i | i | i | nt | i
Cc1ccc2nc(C(Cl)(Cl)Cl)nc(N/N=C/c3ccc([N+](=O)[O-])cc3)c2c1 | nt | nt | nt | i | nt | i
COc1ccc(C(=O)/C=C/C(=O)N(CC(=O)NC2CCCCC2)Cc2ccccc2OC)c(O)c1 | i | nt | nt | i | 107.3 | i
CCN(CC)c1nc(Oc2ccc(C(=O)OC)cc2)nc(N2CCOCC2)n1 | i | i | i | i | 84.7 | i
Cc1cc(C)c2c(=O)n(CC(=O)N3CCC(Cc4ccccc4)CC3)sc2n1 | i | i | 41 | nt | 107 | nt
CC(=O)c1ccc(S(=O)(=O)N2CCC(NC(=O)Nc3cccc(F)c3)CC2)cc1 | i | i | i | i | i | i
CC(C)c1ccc(NC(=O)C2(C)Cc3c(-c4ccc5c(c4)OCO5)ccnc3O2)cc1 (stereo not given) | nt | nt | nt | nt | nt | i
CC(C)(C)c1ccc(CNc2ccc([N+](=O)[O-])cn2)cc1 | i | nt | nt | i | 87 | i
SMILES | TLR4 MyD88 comp | XBP1 UPR activ | CHOP UPR activ | TLR9-MyD88 block | CHOP inhibitor | NOD2 RIPK2 PPI
Cc1cc(C)cc(Nc2cc(=O)n(C3CCCCC3)c(=O)[nH]2)c1 | i | i | i | i | 87 | i
CC1CCCN(c2ncnc3c2cnn3-c2ccc(Cl)cc2)C1 (stereo not given) | nt | i | i | i | 76 | i
CCOc1cc2[nH]c(=S)n(CCCC(=O)NCc3ccco3)c(=O)c2cc1OCC | i | i | i | i | 82 | i
CCOC(=O)C1=CCN(S(=O)(=O)c2ccc(Cl)cc2)C1c1cccc(C)c1 (stereo not given) | nt | nt | nt | nt | nt | i
CCCCc1ccc(NC(=O)COc2ccc(C(=O)Nc3ccccc3OCC)cc2)cc1 | i | i | i | i | 82 | i
Cc1ccc2c(c1)C(=O)C(=O)N2Cc1ccc(F)cc1 | nt | i | i | i | nt | i
OC(c1ccc(F)c(F)c1)c1nc(-c2ccc3c(c2)OCO3)cs1 (stereo not given) | nt | nt | nt | nt | nt | i
CCCCCSc1nc2c(c(=O)[nH]c(=O)n2C)n1C(C)C | i | i | i | i | 88.5 | i
CCCC(=O)NC(Nc1cccc(C(F)(F)F)c1)C(Cl)(Cl)Cl (stereo not given) | i | i | i | i | i | i
COCCN1CCN(C(=O)c2cc(COc3cc(C)ccc3C)on2)CC1 | nt | i | i | i | nt | i
CCN(CC)c1ccc(/C=N/NC(=O)c2cccc(S(=O)(=O)Nc3ccccc3OC)c2)c(O)c1 | i | i | i | 21 | i | 21
O=C(c1ccccc1F)N1CCN(c2cccc(C(F)(F)F)c2)CC1 | i | i | i | i | 73.7 | i
CCOc1cc(CNCCc2ccc(S(N)(=O)=O)cc2)ccc1OCc1ccc(Cl)cc1 | i | i | i | i | 89 | i
CN1CCN(C2=C(NS(=O)(=O)c3cccs3)C(=O)c3ccccc3C2=O)CC1 | nt | i | i | i | i | i
O=C(CCC1CCCC1)N1CCN(C(=O)COc2ccccc2)CC1 | i | i | i | i | 75 | i
COc1cc2c(cc1OC)C(c1ccc(-c3ccc(Cl)c(Cl)c3)o1)=NCC2 | i | i | i | i | 80.2 | i
O=C1/C(=C/c2ccc([N+](=O)[O-])cc2)Oc2cc(O)ccc21 | nt | i | i | i | nt | i
O=C(Nc1ccccc1N1CCCCC1)c1cccs1 | i | i | i | i | 86 | i
Clc1ccc(-c2nnc(-c3ccccc3)nc2-c2c[nH]c3ccccc23)cc1 | i | i | i | i | 85 | i
CC(C)(C)n1nnnc1C1c2ccccc2C(=O)N1CCc1c[nH]c2ccccc12 (stereo not given) | nt | nt | nt | nt | nt | i
Cc1cc(NC(=O)c2ccc3sc([C@@H]4O[C@H](CO)[C@H](O)[C@H](O)[C@H]4O)nc3c2)no1 | nt | nt | nt | nt | nt | i
C/C(CC(=O)Nc1ccc(N(C)C)cc1)=N\NC(=O)c1ccc([N+](=O)[O-])cc1Cl | i | i | i | i | i | i
COc1cccc(NC(=O)Nc2cccc(C(=O)O)c2)c1 | i | i | i | i | 76 | i
NC(N)=N/N=C(\N=Nc1ccccc1)c1ccc(Cl)cc1 | nt | nt | nt | i | nt | i
Cc1onc(-c2ccccc2)c1NC(=O)Nc1ccc(OC(F)F)cc1 | nt | i | i | nt | i | i
O=C(NNC(=O)c1cccc(S(=O)(=O)N2CCN(c3ccccc3)CC2)c1)c1ccc(Cl)cc1 | i | i | i | i | 83 | i
Cc1ccc(C2c3c(oc4ccccc4c3=O)C(=O)N2c2nnc(C(C)C)s2)o1 (stereo not given) | i | i | i | i | 85 | i

Assay outcomes from PubChem.
